Here are results for one compound from ChEMBL document CHEMBL1148625, “3-(1,1-dioxo-2H-(1,2,4)-benzothiadiazin-3-yl)-4-hydroxy-2(1H)-quinolinones, potent inhibitors of hepatitis C virus RNA-dependent RNA polymerase” (J Med Chem, 2006).

Structures are written as SMILES. Bounds are passed on as bounds.

For data set [1], the target named is T1, RNA-directed RNA polymerase (Hepacivirus hominis, UniProt O39930). The experiment in a line: Inhibitory activity against HCV 1a NS5B RNA polymerase.
Data set [2] deals with T2, DNA polymerase alpha catalytic subunit (Homo sapiens, UniProt P09884).
T2 sequence (P09884 whole entry): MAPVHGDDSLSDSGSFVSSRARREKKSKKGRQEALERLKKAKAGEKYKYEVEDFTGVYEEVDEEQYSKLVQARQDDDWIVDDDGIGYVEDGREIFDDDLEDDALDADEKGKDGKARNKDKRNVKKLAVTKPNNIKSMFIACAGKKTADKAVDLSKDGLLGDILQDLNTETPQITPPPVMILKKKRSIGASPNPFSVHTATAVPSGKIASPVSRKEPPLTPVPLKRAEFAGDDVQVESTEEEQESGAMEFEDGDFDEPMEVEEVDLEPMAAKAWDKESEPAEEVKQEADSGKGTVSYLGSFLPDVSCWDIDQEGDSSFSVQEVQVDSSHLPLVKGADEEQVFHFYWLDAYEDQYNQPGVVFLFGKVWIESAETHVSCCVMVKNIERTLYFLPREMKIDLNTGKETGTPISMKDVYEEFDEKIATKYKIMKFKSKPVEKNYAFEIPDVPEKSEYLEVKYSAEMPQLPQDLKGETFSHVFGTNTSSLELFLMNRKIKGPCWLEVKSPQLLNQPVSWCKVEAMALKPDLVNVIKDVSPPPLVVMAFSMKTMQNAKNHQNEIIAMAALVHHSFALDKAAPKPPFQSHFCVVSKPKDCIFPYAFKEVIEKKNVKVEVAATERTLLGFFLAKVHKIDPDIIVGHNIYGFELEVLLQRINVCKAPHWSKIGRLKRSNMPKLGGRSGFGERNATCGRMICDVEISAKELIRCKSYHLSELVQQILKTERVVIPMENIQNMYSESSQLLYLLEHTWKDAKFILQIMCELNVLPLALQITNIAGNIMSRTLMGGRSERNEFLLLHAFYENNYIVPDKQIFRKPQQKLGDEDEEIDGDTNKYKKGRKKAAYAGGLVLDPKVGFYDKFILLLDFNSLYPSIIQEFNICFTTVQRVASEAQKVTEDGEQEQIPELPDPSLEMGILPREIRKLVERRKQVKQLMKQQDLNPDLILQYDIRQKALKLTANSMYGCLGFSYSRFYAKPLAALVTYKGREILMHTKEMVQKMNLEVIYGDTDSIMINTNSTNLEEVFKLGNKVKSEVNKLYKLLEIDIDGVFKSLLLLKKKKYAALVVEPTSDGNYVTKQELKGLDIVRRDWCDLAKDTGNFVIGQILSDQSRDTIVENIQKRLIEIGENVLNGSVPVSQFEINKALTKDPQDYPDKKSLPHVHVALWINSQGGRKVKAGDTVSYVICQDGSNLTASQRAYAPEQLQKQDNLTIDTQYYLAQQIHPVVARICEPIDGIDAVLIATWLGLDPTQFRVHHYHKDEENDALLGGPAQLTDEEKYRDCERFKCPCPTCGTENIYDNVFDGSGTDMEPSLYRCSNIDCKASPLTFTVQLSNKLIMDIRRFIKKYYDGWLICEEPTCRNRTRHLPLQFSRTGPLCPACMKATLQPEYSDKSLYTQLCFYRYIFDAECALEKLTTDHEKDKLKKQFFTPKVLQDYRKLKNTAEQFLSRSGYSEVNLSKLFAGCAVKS
Briefly: Inhibitory activity against human DNA-polymerase-alpha.

A further data set deals with DNA polymerase beta (Homo sapiens, UniProt P06746). Briefly: Inhibitory activity against human DNA-polymerase-beta.
Data set [3] in a line: Clearance in cynomolgus monkey at 0.8 mg/kg, iv or 4.0 mg/kg, po. Format: ADME, organism-based, Macaca fascicularis. As to conditions: in vivo. Summed up: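 Single-dose study, with separate intravenous and oral administrations at the listed mg/kg. Plasma concentrations were followed over time, and mean values were derived for Cmax, T1/2, clearance (mL/min/kg), Vdss (L/kg) and oral bioavailability (%).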

Data set [4] has as its target T1, RNA-directed RNA polymerase. The experiment in a line: Inhibitory activity against HCV delta 21 NS5B RNA polymerase by SPA assay. On the set-up: species or system Hepatitis C virus subtype 1b.
For data set [5], the target named is T3, Nuclear receptor subfamily 1 group I member 2 (Homo sapiens, UniProt O75469).
T3 sequence (O75469 whole entry): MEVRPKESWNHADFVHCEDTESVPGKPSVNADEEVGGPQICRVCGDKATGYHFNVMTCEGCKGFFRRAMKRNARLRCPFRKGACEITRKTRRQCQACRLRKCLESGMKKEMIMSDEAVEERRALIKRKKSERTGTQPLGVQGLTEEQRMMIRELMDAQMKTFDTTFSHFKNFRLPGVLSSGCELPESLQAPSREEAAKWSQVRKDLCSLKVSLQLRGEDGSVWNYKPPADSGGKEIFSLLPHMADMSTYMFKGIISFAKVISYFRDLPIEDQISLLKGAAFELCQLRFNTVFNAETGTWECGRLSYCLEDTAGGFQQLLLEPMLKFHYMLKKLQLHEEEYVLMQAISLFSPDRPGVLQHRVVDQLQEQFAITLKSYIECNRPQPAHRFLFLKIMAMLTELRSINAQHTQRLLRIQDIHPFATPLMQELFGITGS
Briefly: Effect on PXR activity.

For orientation: IC50 means the concentration at which inhibition is half-maximal. By EC50 is commonly meant the concentration that produces a half-maximal response.

T1 sequence (O39930 whole entry): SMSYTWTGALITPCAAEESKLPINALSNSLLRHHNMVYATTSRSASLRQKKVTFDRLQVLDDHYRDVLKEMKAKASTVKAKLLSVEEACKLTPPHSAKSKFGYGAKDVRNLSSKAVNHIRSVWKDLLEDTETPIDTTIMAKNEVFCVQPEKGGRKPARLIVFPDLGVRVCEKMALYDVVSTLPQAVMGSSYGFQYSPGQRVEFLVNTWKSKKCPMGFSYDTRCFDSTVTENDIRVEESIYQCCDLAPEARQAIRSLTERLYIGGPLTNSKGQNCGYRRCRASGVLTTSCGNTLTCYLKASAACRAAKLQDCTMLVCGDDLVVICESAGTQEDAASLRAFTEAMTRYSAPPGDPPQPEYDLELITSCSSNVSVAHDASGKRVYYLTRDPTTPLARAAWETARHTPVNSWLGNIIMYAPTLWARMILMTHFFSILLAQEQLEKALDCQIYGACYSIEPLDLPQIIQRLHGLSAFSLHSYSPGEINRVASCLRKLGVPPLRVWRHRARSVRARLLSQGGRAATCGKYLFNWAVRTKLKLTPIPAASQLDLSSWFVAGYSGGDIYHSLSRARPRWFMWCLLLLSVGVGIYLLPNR

As for `O=c1c(C2=Nc3ccccc3S(=O)(=O)N2)c(O)c2cc(F)ccc2n1CCC1CC1`, the IC50 in data set [1] is 49 nM; in data set [2], over 50000 nM; at DNA polymerase beta, over 50000 nM; in data set [4], 10 nM. In data set [3], the clearance stood at 0.76 mL/min/kg. Moreover, in data set [5], a half-maximal response (EC50) required 5300 nM.
